# Where a SMILES comes first, the peptide text is derived from it. [ ]: non-standard residue; d: D form. ξ: configuration not given here. ξTic = O=C(O)C1Cc2ccccc2CN1
# Assays:
# [1] = biological target: T1, Pituitary adenylate cyclase-activating polypeptide type I receptor (Homo sapiens, UniProt P41586); test: Agonist activity at human recombinant PAC1 receptor expressed in CHO cells assessed as PACAP38-induced calcium mobilization by FLIPR assay; type: functional, cell-based
# Outline: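 CHO cells stably expressing recombinant human PAC1, plated 24 h before assay, loaded with fluo-4 AM for 60 min at 37 °C in the dark, then rinsed into HBSS for 15 min at 37 °C. EC50 and efficacy came from nonlinear regression; 4-10 independent assays in duplicate.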
# Target sequence in this assay (P41586 whole entry): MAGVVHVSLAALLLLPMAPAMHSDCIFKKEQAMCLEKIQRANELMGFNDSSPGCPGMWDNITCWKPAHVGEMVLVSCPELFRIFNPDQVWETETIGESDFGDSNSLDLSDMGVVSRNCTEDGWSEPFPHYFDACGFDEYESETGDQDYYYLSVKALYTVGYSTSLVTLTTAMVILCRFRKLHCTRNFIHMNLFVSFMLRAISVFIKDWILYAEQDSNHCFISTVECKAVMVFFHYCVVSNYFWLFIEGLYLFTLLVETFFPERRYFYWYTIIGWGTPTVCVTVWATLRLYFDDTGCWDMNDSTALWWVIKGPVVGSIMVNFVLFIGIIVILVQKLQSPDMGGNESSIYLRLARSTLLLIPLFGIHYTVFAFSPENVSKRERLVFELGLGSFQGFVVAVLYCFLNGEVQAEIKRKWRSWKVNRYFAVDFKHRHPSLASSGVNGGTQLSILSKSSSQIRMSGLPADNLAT
# [2] = biological target: T1, Pituitary adenylate cyclase-activating polypeptide type I receptor; test: Agonist activity at human recombinant PAC1 receptor expressed in CHO cells assessed as PACAP38-induced calcium mobilization by FLIPR assay relative to PACAP38; type: functional, cell-based
# Outline: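 CHO cells stably expressing recombinant human PAC1, plated 24 h before assay, loaded with fluo-4 AM for 60 min at 37 °C in the dark, then rinsed into HBSS for 15 min at 37 °C. Peptide was added 18 s into a 150 s read (ex 480/em 525 nm), at final concentrations of 1 × 10-12 to 1 × 10^-5 M. Response was normalised to 1 × 10^-5 M PACAP38 on each plate. EC50 and efficacy came from nonlinear regression; 4-10 independent assays in duplicate.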
# Target sequence in this assay (P41586 21-468 limits assumed): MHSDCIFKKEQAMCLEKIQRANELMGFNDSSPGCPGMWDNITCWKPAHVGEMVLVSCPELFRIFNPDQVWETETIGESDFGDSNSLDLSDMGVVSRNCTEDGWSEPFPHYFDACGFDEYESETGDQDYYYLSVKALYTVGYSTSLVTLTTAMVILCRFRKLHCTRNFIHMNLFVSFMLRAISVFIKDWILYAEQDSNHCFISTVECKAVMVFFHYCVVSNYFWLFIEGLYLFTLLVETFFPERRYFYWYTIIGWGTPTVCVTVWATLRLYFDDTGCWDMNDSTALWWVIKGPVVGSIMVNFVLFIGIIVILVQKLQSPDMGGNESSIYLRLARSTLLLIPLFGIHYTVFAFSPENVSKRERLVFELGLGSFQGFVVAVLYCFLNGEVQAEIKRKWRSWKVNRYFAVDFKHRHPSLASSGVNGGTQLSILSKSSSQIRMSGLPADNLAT
# [3] = biological target: T1, Pituitary adenylate cyclase-activating polypeptide type I receptor; test: Displacement of [125I]Ac-PACAP27 from human recombinant PAC1 receptor expressed in CHO cells by gamma- counter; type: cell-based
# Target sequence in this assay (P41586 whole entry): as the sequence (P41586 whole entry) above
SMILES,EC50 [1],Emax [2],IC50 [3]
CC[C@H](C)[C@H](NC(=O)CNC(=O)[C@H](CC(=O)O)NC(=O)[C@H](CO)NC(=O)[C@@H](N)Cc1cnc[nH]1)C(=O)N1Cc2ccccc2CC1C(=O)N[C@H](C(=O)N[C@@H](CC(=O)O)C(=O)N[C@@H](CO)C(=O)N[C@@H](Cc1ccc(O)cc1)C(=O)N[C@@H](CO)C(=O)N[C@@H](CCCNC(=N)N)C(=O)N[C@@H](Cc1ccc(O)cc1)C(=O)N[C@@H](CCCNC(=N)N)C(=O)N[C@@H](CCCCN)C(=O)N[C@@H](CCC(N)=O)C(=O)N[C@@H](CCSC)C(=O)N[C@@H](C)C(=O)N[C@H](C(=O)N[C@@H](CCCCN)C(=O)N[C@@H](CCCCN)C(=O)N[C@@H](Cc1ccc(O)cc1)C(=O)N[C@@H](CC(C)C)C(=O)N[C@@H](C)C(=O)N[C@@H](C)C(=O)N[C@H](C(=O)N[C@@H](CC(C)C)C(N)=O)C(C)C)C(C)C)[C@@H](C)O (some centres not stated),564 nM,65.9%,2170 nM
CSCC[C@H](NC(=O)[C@H](CCC(N)=O)NC(=O)[C@H](CCCCN)NC(=O)[C@H](CCCNC(=N)N)NC(=O)[C@H](Cc1ccc(O)cc1)NC(=O)[C@H](CCCNC(=N)N)NC(=O)[C@H](CO)NC(=O)[C@H](Cc1ccc(O)cc1)NC(=O)[C@H](CO)NC(=O)[C@H](CC(=O)O)NC(=O)[C@@H](NC(=O)[C@H](Cc1ccccc1)NC(=O)[C@H](CC(C)C)N1CC[C@H](NC(=O)[C@H](CC(=O)O)NC(=O)[C@H](CO)NC(=O)[C@@H](N)Cc2cnc[nH]2)C1=O)[C@@H](C)O)C(=O)N[C@@H](C)C(=O)N[C@H](C(=O)N[C@@H](CCCCN)C(=O)N[C@@H](CCCCN)C(=O)N[C@@H](Cc1ccc(O)cc1)C(=O)N[C@@H](CC(C)C)C(=O)N[C@@H](C)C(=O)N[C@@H](C)C(=O)N[C@H](C(=O)N[C@@H](CC(C)C)C(=O)NCC(=O)N[C@@H](CCCCN)C(=O)N[C@@H](CCCNC(=N)N)C(=O)N[C@@H](Cc1ccc(O)cc1)C(=O)N[C@@H](CCCCN)C(=O)N[C@@H](CCC(N)=O)C(=O)N[C@@H](CCCNC(=N)N)C(=O)N[C@H](C(=O)N[C@@H](CCCCN)C(=O)N[C@@H](CC(N)=O)C(=O)N[C@@H](CCCCN)C(N)=O)C(C)C)C(C)C)C(C)C,2480 nM,38.2%,775 nM
CSCC[C@H](NC(=O)[C@H](CCC(N)=O)NC(=O)[C@H](CCCCN)NC(=O)[C@H](CCCNC(=N)N)NC(=O)[C@H](Cc1ccc(O)cc1)NC(=O)[C@H](CCCNC(=N)N)NC(=O)[C@H](CO)NC(=O)[C@H](Cc1ccc(O)cc1)NC(=O)[C@H](CO)NC(=O)[C@H](CC(=O)O)NC(=O)[C@@H](NC(=O)[C@H](Cc1ccccc1)NC(=O)[C@H](C)NC(=O)CNC(=O)[C@H](CC(=O)O)NC(=O)[C@H](CO)NC(=O)[C@@H](N)Cc1cnc[nH]1)[C@@H](C)O)C(=O)N[C@@H](C)C(=O)N[C@H](C(=O)N[C@@H](CCCCN)C(=O)N[C@@H](CCCCN)C(=O)N[C@@H](Cc1ccc(O)cc1)C(=O)N[C@@H](CC(C)C)C(=O)N[C@@H](C)C(=O)N[C@@H](C)C(=O)N[C@H](C(=O)N[C@@H](CC(C)C)C(=O)NCC(=O)N[C@@H](CCCCN)C(=O)N[C@@H](CCCNC(=N)N)C(=O)N[C@@H](Cc1ccc(O)cc1)C(=O)N[C@@H](CCCCN)C(=O)N[C@@H](CCC(N)=O)C(=O)N[C@@H](CCCNC(=N)N)C(=O)N[C@H](C(=O)N[C@@H](CCCCN)C(=O)N[C@@H](CC(N)=O)C(=O)N[C@@H](CCCCN)C(N)=O)C(C)C)C(C)C)C(C)C (H-HSDGAFTDSYSRYRKQMAVKKYLAAVLGKRYKQRVKNK-NH2),9.6 nM,88.3%,34.4 nM
CC[C@H](C)[C@H](NC(=O)CNC(=O)[C@H](CC(=O)O)NC(=O)[C@@H](CO)NC(=O)[C@@H](N)Cc1cnc[nH]1)C(=O)N[C@@H](Cc1ccccc1)C(=O)N[C@H](C(=O)N[C@@H](CC(=O)O)C(=O)N[C@@H](CO)C(=O)N[C@@H](Cc1ccc(O)cc1)C(=O)N[C@@H](CO)C(=O)N[C@@H](CCCNC(=N)N)C(=O)N[C@@H](Cc1ccc(O)cc1)C(=O)N[C@@H](CCCNC(=N)N)C(=O)N[C@@H](CCCCN)C(=O)N[C@@H](CCC(N)=O)C(=O)N[C@@H](CCSC)C(=O)N[C@@H](C)C(=O)N[C@H](C(=O)N[C@@H](CCCCN)C(=O)N[C@@H](CCCCN)C(=O)N[C@@H](Cc1ccc(O)cc1)C(=O)N[C@@H](CC(C)C)C(=O)N[C@@H](C)C(=O)N[C@@H](C)C(=O)N[C@H](C(=O)N[C@@H](CC(C)C)C(=O)NCC(=O)N[C@@H](CCCCN)C(=O)N[C@@H](CCCNC(=N)N)C(=O)N[C@@H](Cc1ccc(O)cc1)C(=O)N[C@@H](CCCCN)C(=O)N[C@@H](CCC(N)=O)C(=O)N[C@@H](CCCNC(=N)N)C(=O)N[C@H](C(=O)N[C@@H](CCCCN)C(=O)N[C@@H](CC(N)=O)C(=O)N[C@@H](CCCCN)C(N)=O)C(C)C)C(C)C)C(C)C)[C@@H](C)O,4.1 nM,90.5%,6.6 nM

# More lines, in order of falling EC50 [1], values ahead:
EC50 [1],Emax [2],IC50 [3],SMILES
4010 nM,69.6%,1420 nM,CC[C@H](C)[C@H](NC(=O)CNC(=O)[C@H](CC(=O)O)NC(=O)[C@H](CO)NC(=O)[C@@H](N)Cc1cnc[nH]1)C(=O)N1Cc2ccccc2CC1C(=O)N[C@H](C(=O)N[C@@H](CC(=O)O)C(=O)N[C@@H](CO)C(=O)N[C@@H](Cc1ccc(O)cc1)C(=O)N[C@@H](CO)C(=O)N[C@@H](CCCNC(=N)N)C(=O)N[C@@H](Cc1ccc(O)cc1)C(=O)N[C@@H](CCCNC(=N)N)C(=O)N[C@@H](CCCCN)C(=O)N[C@@H](CCC(N)=O)C(=O)N[C@@H](CCSC)C(=O)N[C@@H](C)C(=O)N[C@H](C(=O)N[C@@H](CCCCN)C(=O)N[C@@H](CCCCN)C(=O)N[C@@H](Cc1ccc(O)cc1)C(=O)N[C@@H](CC(C)C)C(=O)N[C@@H](C)C(=O)N[C@@H](C)C(=O)N[C@H](C(=O)N[C@@H](CC(C)C)C(=O)NCC(=O)N[C@@H](CCCCN)C(=O)N[C@@H](CCCNC(=N)N)C(=O)N[C@@H](Cc1ccc(O)cc1)C(=O)N[C@@H](CCCCN)C(=O)N[C@@H](CCC(N)=O)C(=O)N[C@@H](CCCNC(=N)N)C(=O)N[C@H](C(=O)N[C@@H](CCCCN)C(=O)N[C@@H](CC(N)=O)C(=O)N[C@@H](CCCCN)C(N)=O)C(C)C)C(C)C)C(C)C)[C@@H](C)O (some centres not stated) (H-HSDGI[ξTic]TDSYSRYRKQMAVKKYLAAVLGKRYKQRVKNK-NH2)
2120 nM,35.4%,2040 nM,CC[C@H](C)[C@H](NC(=O)CNC(=O)[C@H](CC(=O)O)NC(=O)[C@H](CO)NC(=O)[C@@H](N)Cc1cnc[nH]1)C(=O)N[C@@H](Cc1ccccc1)C(=O)N(C)[C@H](C(=O)N[C@@H](CC(=O)O)C(=O)N[C@@H](CO)C(=O)N[C@@H](Cc1ccc(O)cc1)C(=O)N[C@@H](CO)C(=O)N[C@@H](CCCNC(=N)N)C(=O)N[C@@H](Cc1ccc(O)cc1)C(=O)N[C@@H](CCCNC(=N)N)C(=O)N[C@@H](CCCCN)C(=O)N[C@@H](CCC(N)=O)C(=O)N[C@@H](CCSC)C(=O)N[C@@H](C)C(=O)N[C@H](C(=O)N[C@@H](CCCCN)C(=O)N[C@@H](CCCCN)C(=O)N[C@@H](Cc1ccc(O)cc1)C(=O)N[C@@H](CC(C)C)C(=O)N[C@@H](C)C(=O)N[C@@H](C)C(=O)N[C@H](C(=O)N[C@@H](CC(C)C)C(N)=O)C(C)C)C(C)C)[C@@H](C)O
462 nM,65.3%,1330 nM,CC[C@H](C)[C@H](NC(=O)CNC(=O)[C@H](CC(=O)O)NC(=O)[C@H](CO)NC(=O)[C@@H](N)Cc1cnc[nH]1)C(=O)N[C@@H](C)C(=O)N[C@H](C(=O)N[C@@H](CC(=O)O)C(=O)N[C@@H](CO)C(=O)N[C@@H](Cc1ccc(O)cc1)C(=O)N[C@@H](CO)C(=O)N[C@@H](CCCNC(=N)N)C(=O)N[C@@H](Cc1ccc(O)cc1)C(=O)N[C@@H](CCCNC(=N)N)C(=O)N[C@@H](CCCCN)C(=O)N[C@@H](CCC(N)=O)C(=O)N[C@@H](CCSC)C(=O)N[C@@H](C)C(=O)N[C@H](C(=O)N[C@@H](CCCCN)C(=O)N[C@@H](CCCCN)C(=O)N[C@@H](Cc1ccc(O)cc1)C(=O)N[C@@H](CC(C)C)C(=O)N[C@@H](C)C(=O)N[C@@H](C)C(=O)N[C@H](C(=O)N[C@@H](CC(C)C)C(N)=O)C(C)C)C(C)C)[C@@H](C)O
8.4 nM,105%,11 nM,CC[C@H](C)[C@H](NC(=O)CNC(=O)[C@H](CC(=O)O)NC(=O)[C@H](CO)NC(=O)[C@@H](N)Cc1cnc[nH]1)C(=O)N[C@@H](CC1CCCCC1)C(=O)N[C@H](C(=O)N[C@@H](CC(=O)O)C(=O)N[C@@H](CO)C(=O)N[C@@H](Cc1ccc(O)cc1)C(=O)N[C@@H](CO)C(=O)N[C@@H](CCCNC(=N)N)C(=O)N[C@@H](Cc1ccc(O)cc1)C(=O)N[C@@H](CCCNC(=N)N)C(=O)N[C@@H](CCCCN)C(=O)N[C@@H](CCC(N)=O)C(=O)N[C@@H](CCSC)C(=O)N[C@@H](C)C(=O)N[C@H](C(=O)N[C@@H](CCCCN)C(=O)N[C@@H](CCCCN)C(=O)N[C@@H](Cc1ccc(O)cc1)C(=O)N[C@@H](CC(C)C)C(=O)N[C@@H](C)C(=O)N[C@@H](C)C(=O)N[C@H](C(=O)N[C@@H](CC(C)C)C(N)=O)C(C)C)C(C)C)[C@@H](C)O
0.7 nM,110%,6.5 nM,CC[C@H](C)[C@H](NC(=O)CNC(=O)[C@H](CC(=O)O)NC(=O)[C@H](CO)NC(=O)[C@@H](N)Cc1cnc[nH]1)C(=O)N[C@@H](Cc1cccc2ccccc12)C(=O)N[C@H](C(=O)N[C@@H](CC(=O)O)C(=O)N[C@@H](CO)C(=O)N[C@@H](Cc1ccc(O)cc1)C(=O)N[C@@H](CO)C(=O)N[C@@H](CCCNC(=N)N)C(=O)N[C@@H](Cc1ccc(O)cc1)C(=O)N[C@@H](CCCNC(=N)N)C(=O)N[C@@H](CCCCN)C(=O)N[C@@H](CCC(N)=O)C(=O)N[C@@H](CCSC)C(=O)N[C@@H](C)C(=O)N[C@H](C(=O)N[C@@H](CCCCN)C(=O)N[C@@H](CCCCN)C(=O)N[C@@H](Cc1ccc(O)cc1)C(=O)N[C@@H](CC(C)C)C(=O)N[C@@H](C)C(=O)N[C@@H](C)C(=O)N[C@H](C(=O)N[C@@H](CC(C)C)C(N)=O)C(C)C)C(C)C)[C@@H](C)O

# Reference: ChEMBL document CHEMBL1138520, “Molecular and conformational determinants of pituitary adenylate cyclase-activating polypeptide (PACAP) for activation of the PAC1 receptor” (J Med Chem, 2009)
